Experimental data gathered from unrelated publications.
Lines come from different studies, so protocols differ.
Target: Protein kinase C eta type (PRKCH, Homo sapiens, UniProt P24723)

SMILES | effect on | mode | technique | tested at | endpoint | value
Nc1ncnc2occ(-c3ccc(NC(=O)Nc4cc(C(F)(F)F)ccc4F)cc3)c12 | cell-free assay | – | – | 20 µM | remaining signal | 64%
COc1cc2ncnc(Nc3ccc(Oc4ccccc4)cc3C)c2cc1OC | enzyme activity | inhibitor | – | 1 µM | inhibition | 7%
CNC(=O)c1ccc(Nc2ncc(C(F)(F)F)c(NCc3nccnc3N(C)S(C)(=O)=O)n2)cc1 | cell-free assay | – | competition with immobilised ligand | 0.1 µM | remaining binding | 86%
CCN(CC)c1ccc(C2=NNC(=O)CC2C)cc1[N+](=O)[O-] (stereo not shown) | enzyme activity | inhibitor | – | 10 µM | remaining activity | 105%
Cc1ccc(NC(=O)c2ccc(C)c(C(F)(F)F)c2)cc1C#Cc1nn(C2CCC(O)CC2)c2ncnc(N)c12 (stereo not shown) | cell-free assay | – | – | 10 µM | remaining signal | 72%
CC(C)(O)c1cncc(-c2nc3ccc(F)cc3n2C2CC2)c1 | cell-free assay | – | competition with immobilised ligand | 1 µM | remaining binding | 98%
CC/C(=N\NC(=O)NCc1cccc(O)c1)c1ccc(O)c(C)c1O | enzyme activity | inhibitor | – | 0.1 µM | inhibition | 44.8%
CN(c1ccnc(CNc2nc(Nc3ccc4c(c3)CC(=O)N4)ncc2C(F)(F)F)n1)S(C)(=O)=O | cell-free assay | – | competition with immobilised ligand | 1 µM | remaining binding | 100%
Cn1cncc1C1=CN(c2ncnc3[nH]cnc23)CCS1 | enzyme activity | inhibitor | radiometric | 2 µM | inhibition | 83.6%
CNCc1ccccc1-c1csc([C@H](C)Nc2nc(C)nc3cc(OC)c(OC)cc23)c1 | cell-free assay | – | competition with immobilised ligand | 1 µM | remaining binding | 100%
COc1cc(Cl)c(C(=O)N[C@@H](CN[C@H]2CC[C@@H](N)CC2)Cc2ccc(C#N)cc2)cc1-c1ccc(CN[C@H](C)c2ccc(C)cc2)o1 | enzyme activity | inhibitor | – | 1 µM | remaining activity | 104%
COc1cc(-c2cc(-c3ccc(N4CCNCC4)cc3)cnc2C)cc(OC)c1OC | enzyme activity | inhibitor | – | 0.1 µM | inhibition | 2%
CN1CC(Oc2cnc(C#N)cc2-c2ccn3nc(NC(=O)C4CC4)cc3c2)C1 | enzyme activity | inhibitor | – | 1 µM | inhibition | -11%
CNC(=O)c1cc(Oc2ccc(NC(=O)Nc3ccc(Cl)c(C(F)(F)F)c3)cc2)ccn1 | enzyme activity | inhibitor | – | 10 µM | inhibition | 0%
Cn1cnc(Br)c1C1=CN(c2ncnc3[nH]cnc23)CCS1 | enzyme activity | inhibitor | radiometric | 2 µM | inhibition | 91.8%
CC(C)CC(=O)N1CCc2nc(-c3ccc(Br)cc3)nc(N(C)Cc3ccccc3)c2C1 | cell-free assay | – | competition with immobilised ligand | 0.1 µM | remaining binding | 94%
Cc1ccc(C(=O)NCc2ccsc2)cc1C#Cc1cn(C(C)C)c2ncnc(N)c12 | enzyme activity | inhibitor | – | 1 µM | activity vs control | 118%
CC(=O)c1c(NS(C)(=O)=O)c2cc(-c3ccc(Cl)cc3)c(-c3ccc(Cl)cc3Cl)nc2n(C)c1=O | cell-free assay | – | competition with immobilised ligand | 1 µM | remaining binding | 91%
O=C(Nc1cnn(-c2csc(C(=O)NC3COC3)c2)c1)Nc1c(F)cccc1Cl | enzyme activity | inhibitor | – | 5 µM | remaining activity | 99%
